This is a sample that favours compounds with a hit; in the whole collection about 3.1% have one here.
PolyA inhibitor = polyadenylation inhibitors in yeast reporter cells, primary screen, luminescence, S. cerevisiae | S. cerevisiae SKY197-pL101 polyadenylation reporter, beta-gal luminescence; efflux-impaired pdr1/pdr3 knockout yeast; score 100 = 6 SD above DMSO | activity score, % at 12 µM | 300,000 compounds, 0.02% hits | AID 1875, 2009;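 active = lowest replicate activity score at least 50, where 100 means six control SD above control mean; inconclusive = lowest score under 50 but half or more replicates reach 50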;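 also: yeast exposed to compound for 9 h at 30 °C; higher score means more reporter readthrough which indicates perturbed polyadenylation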
Beta apoptosis = inhibitors of cytokine-induced beta cell apoptosis, primary screen, luminescence; INS-1E cytokine-induced death, ATP luminescence, 48 h; percent of positive-control rescue, neutral wells zero; protection from apoptosis, % (no concentration beside the values); 300,000 compounds, 0.8% hits; AID 435005, 2010;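 active = Every replicate reaches about 75%, or at least half do and their mean reaches it too, limit read from the data; inconclusive = At least half of replicates reach the limit but their mean does not; inactive = Under half of replicates reach the limit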;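 also: higher means more ATP so stronger rescue from cytokine killing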
T cruzi repl = inhibitors of intracellular T. cruzi growth, primary screen, luminescence, NIH3T3 host cells; inhibition, % (test concentration not listed); T. cruzi beta-gal in NIH3T3, 90 h; 300,000 compounds, 1.4% hits; AID 1885, 2009;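 active = mean inhibition across valid replicates above about 55%, limit read from the data; inconclusive = mean below that limit but half or more replicates reach it; inactive = mean below it, under half of replicates reach it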;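 also: signal also drops with host cell toxicity which is not excluded here; higher percent means less beta-gal luminescence so fewer parasites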
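Material: NIH/3T3 host cells with β-galactosidase reporter T. cruzi; Input: 5,000 host fibroblasts per well; Medium: DMEM, 2% fetal bovine serum; Compound: 50 nL DMSO compound solution per well; Schedule: 3 h host attachment, then at least 90 h co-culture; Detection: luminescent β-galactosidase signal after 60 min lysis.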
HIF act = HIF pathway transcriptional activators, primary screen, cell-based, U2OS HRE-luciferase, luminescence. 300,000 compounds, 0.32% hits. activation, % at 7.5 µM (by protocol). AID 1910, 2009. U2OS HRE-luciferase reporter; normalized: DMSO 0%, desferrioxamine 100%;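 active = mean activation of at least 10% of the iron chelator positive control signal, with at least half of replicates also reaching 10%; inconclusive = mean and replicate majority disagree about reaching 10%; inactive = mean and most replicates under 10%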
Calb FLC = C. albicans growth inhibition with fluconazole, primary screen, CaCi-2 strain, Alamar Blue fluorescence. C. albicans CaCi-2 (fluconazole-resistant clinical isolate) + fluconazole, 48 h. growth inhibition, % (test concentration not listed). 300,000 compounds, 0.57% hits. AID 1979, 2009;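 active = growth inhibition above about 58% in most replicates, limit read from the data, passing the limit was not always enough; inconclusive = exactly half the replicates above a set limit; inactive = most replicates below a set limit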;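 also: all wells also contain fluconazole at 8 µg/ml as a sub-toxic cotreatment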
CSC inhib = cancer stem cell viability inhibitors, primary screen, luminescence; inhibition, % at 7.5 µM; 300,000 compounds, 1.1% hits; cancer stem cell-like cells viability; in the data active = inhibition above about 75%; inconclusive = no clear call, values can overlap the other calls; tested in HMLE shEcad cells
Large screens that a line does not name were inactive.

Cc1ccc(-c2nnc(N3CC(C)OC(C)C3)c3ccccc23)cc1 (stereo not drawn)	none
Cc1ccccc1-n1nnnc1SCC(=O)NC1CC1	none (no result: PolyA inhibitor, T cruzi repl, HIF act, Calb FLC, CSC inhib)
Fc1ccc(Oc2nc(-c3ccccn3)nc3ccccc23)cc1	Beta apoptosis 76.6
Cc1ccc(C)c(OCc2nc3ccc(S(=O)(=O)Nc4c(C)n(C)n(-c5ccccc5)c4=O)cc3[nH]2)c1	none
CCCc1nnc(NC(=O)c2nc(S(=O)(=O)Cc3cccc(C)c3)ncc2Cl)s1	CSC inhib 108.0
COc1ccc(OCC(=O)NNC(=O)c2cccc(O)c2)cc1	none
COC(=O)Cc1ccc(NC(=S)NCCO)cc1	none
NC(=O)CC(NC(=O)c1ccc(Br)cc1)c1ccc(N2CCCCCC2)c([N+](=O)[O-])c1 (stereo not drawn)	CSC inhib 122.8
CCc1noc(C)c1C(=O)N1CCSC1=Nc1cccc(Cl)c1C	none
O=C(Nc1ccc(Cl)c(Cl)c1)Nc1nnc(CSc2ccccc2)s1	Beta apoptosis 100 (no result: HIF act)
O=[N+]([O-])c1c(C(Cl)Cl)nn(-c2ccccc2)c1N1CCOCC1	PolyA inhibitor inconclusive
CN1CCN(Cc2nc3ccccc3c(=O)n2Cc2nc(-c3ccc4ccccc4c3)cs2)CC1	CSC inhib 99.3
Cc1ccc(-n2c(SCC(=O)O)nc3sc4c(c3c2=O)CCCC4)cc1	none
Cn1cc(C(=O)N/N=C/C2=C(N3CCOCC3)C(=C/c3ccc([N+](=O)[O-])cc3)/CC2)ccc1=O	none
C=CCNC(=S)Nc1sc2c(c1C(=O)OCC)CC(C)(CC)OC2 (stereo not drawn)	Calb FLC 97.9
CCCCNc1c(-c2ccc(SC3CCCCC3)cc2)nc2ccccn12	Beta apoptosis inconclusive, T cruzi repl 71, CSC inhib 82
CCc1ccc(OC)c(S(=O)(=O)Nc2ccc(Cc3ccncc3)cc2)c1	Beta apoptosis 101.1
Clc1ccccc1N1CCN(Cc2c[nH]c3ccccc23)CC1	T cruzi repl 73.7
O=C(N/N=C/c1cc(Cl)ccc1O)c1ccncc1	HIF act 26
CCCCCc1ccc(OCCCC[n+]2cccc(C)c2)c(CCCCC)c1	Beta apoptosis 111, Calb FLC 106, CSC inhib 109
C/C(=N/NC(=O)c1ccccc1O)c1ccc(N2C(=O)C3CCCCC3C2=O)cc1 (stereo not drawn)	Calb FLC 111
O=C(C(Sc1ccccc1)c1ccccc1)N1CCN(c2ccccc2F)CC1 (stereo not drawn)	Beta apoptosis 90 (no result: CSC inhib)
CCn1c(SCC(=O)Nc2sc3c(c2C#N)CCCC3)nnc1-c1ccco1	T cruzi repl 54.7
COc1ccc(/C=C2\CN(Cc3ccccc3)C/C(=C\c3ccc(OC)c(O)c3)C2=O)cc1O	Beta apoptosis 104, CSC inhib 119
O=C(COc1ccc2c(c1)OCO2)Nc1cccc(F)c1	none (no result: CSC inhib)
CCCNc1nc2c(c(=O)n(C)c(=O)n2C)n1CCCc1ccccc1	none
C/C(=N\NC(=O)Cc1ccccc1)c1ccc(Br)s1	none
N#Cc1ccc(OCCN2CCc3ccccc3C2)cc1	none
CCC1(C)Cc2c(sc3nc(SC)n(Cc4ccccc4)c(=O)c23)CO1 (stereo not drawn)	CSC inhib 96
Cc1onc(-c2c(Cl)cccc2Cl)c1C(=O)NNc1ccccc1	CSC inhib 91
CN1CCN(CC(=O)Nc2cccc(S(=O)(=O)N(C)c3ccccc3)c2)CC1	none (no result: PolyA inhibitor, T cruzi repl, HIF act, Calb FLC)
COc1ccc(CCN(C)c2ncnc3sccc23)cc1OC	none
O=S(=O)(c1ccc(Cl)c(Cl)c1)c1snnc1-c1ccccc1	Calb FLC 95 (no result: Beta apoptosis, CSC inhib)
CCOC(=O)CCc1c(C(=O)OCC)[nH]c(CC)c1C(=O)OCc1ccccc1	none
COc1ccc2c(c1)C(=O)[C@@H](O)[C@H](c1ccc(OC)c(Br)c1)O2	Beta apoptosis 77
O=[N+]([O-])CC(c1ccccc1)c1c[nH]c2ccccc12 (stereo not drawn)	none
CCn1c(SCC(=O)N2CCN(c3ccc(F)cc3)CC2)nc2ccccc2c1=O	CSC inhib 76.9
CN1CCN(NC(=O)Nc2cccc(Cl)c2Cl)CC1	T cruzi repl 56.7
CC(C)CN(C(=O)COC(=O)c1ccc([N+](=O)[O-])s1)c1c(N)n(Cc2ccccc2)c(=O)[nH]c1=O	T cruzi repl 63.4
O=C(Nc1ccccc1)Nc1nnc(CSCc2ccccc2Cl)s1	none (no result: CSC inhib)
Nc1nn(S(=O)(=O)c2ccccc2)cc1-c1cccc([N+](=O)[O-])c1	T cruzi repl 57.2
COc1ccc(CC(=O)NNC(=S)NCC2CC2)cc1OC	HIF act 30.4
CCS(=O)(=O)CCSc1nc2ccccc2s1	none
COc1ccc(Cc2nnc(NC(=O)C(C)(C)C)s2)cc1	none
COc1ccc(C2=Nn3c(nnc3-c3ccccc3F)SC2)cc1OC1CCCC1	CSC inhib 82 (no result: PolyA inhibitor, T cruzi repl, HIF act, Calb FLC)
COc1cccc(/C=C/c2nc(C#N)c(NCC(C)C)o2)c1	CSC inhib 128.4
Cc1cc(NCCCn2ccnc2)n2ncc(-c3ccc(Cl)cc3)c2n1	none
CCOC(=O)CSc1nc2sc3c(c2c(=O)n1-c1ccc(OCC)cc1)CCN(C)C3	none
Cc1ccc2cc(/C=C(\C#N)C(N)=O)c(N3CCCCC3)nc2c1	none
Cc1ccc(NC(=S)N2CCn3cccc3C2c2cccnc2)cc1 (stereo not drawn)	none
CCOc1ccc(C2C(C(=O)c3ccco3)=C(O)C(=O)N2CCCn2ccnc2)cc1 (stereo not drawn)	none (no result: Beta apoptosis, CSC inhib)
O=C(Nc1ccccc1F)Nc1cccnc1Cl	none
CC(=O)c1cc2c(cc1NC(=O)CN(C)S(=O)(=O)c1cccs1)OCO2	none (no result: PolyA inhibitor, T cruzi repl, HIF act, Calb FLC)
O=[N+]([O-])c1cccnc1N1CCC(c2cc(-c3ccc(Cl)cc3)n[nH]2)CC1	CSC inhib 101
COC(=O)C1=C(N)N(c2ccccc2C(F)(F)F)C2=C(C(=O)CCC2)C1c1ccc2c(c1)OCO2 (stereo not drawn)	T cruzi repl 55.9
CC(C)n1c(CN(C)Cc2ccccc2)nc2c1c(=O)n(C)c(=O)n2C	Beta apoptosis 96
COc1ccc(NC(=O)Nc2ccc(CC(=O)O)cc2)cc1	HIF act 27.1
CC(C)COC(=O)c1cccc2c1-c1ccccc1/C2=N\O	CSC inhib 120

Assay outcomes from PubChem.
